PMC2628580 (Chemistry & biology, 2008)
Entries after “also recorded” stand apart in the source; their conditions may differ. Each block holds one compound with its values, some of them ahead of it.

What was measured:
rat OR-I7 [1] = target: T1, rat OR-I7 (Rattus norvegicus, UniProt P23270); assay type: cell-based; settings: for potency compared with n-alkanals (in words): activation dose-response curves; for activation of OR-I7 (in words): dose-response by calcium imaging; for maximal efficacy relative to 10 μM 1: mean ± SEM; for OR-I7 response at 30 μM (in words): calcium imaging trace of a GFP+ OSN
T1 sequence (P23270 1-327): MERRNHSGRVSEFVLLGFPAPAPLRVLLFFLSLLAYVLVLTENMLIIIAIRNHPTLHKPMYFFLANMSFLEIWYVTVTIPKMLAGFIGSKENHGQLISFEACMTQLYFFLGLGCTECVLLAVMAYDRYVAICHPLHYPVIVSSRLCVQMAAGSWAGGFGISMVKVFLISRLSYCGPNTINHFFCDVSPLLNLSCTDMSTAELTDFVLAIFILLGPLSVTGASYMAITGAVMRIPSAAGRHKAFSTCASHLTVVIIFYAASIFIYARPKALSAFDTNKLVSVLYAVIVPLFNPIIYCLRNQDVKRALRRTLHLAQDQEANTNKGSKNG
How it was run: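 Dissociated olfactory neurons from male Sprague-Dawley rats (6-7 wk) infected with adenovirus encoding OR-I7 plus separate GFP. GFP+ cells were fura-2AM loaded for 45 min at room temperature and imaged at 380/510 nm every 4 s. The compound came from 0.5M DMSO stock with DMSO-matched dilutions, given as 4 s pulses 3.25 min apart. Each movie was flanked by 10 μM normalizing stimuli and ΔF/F normalized to the trend line. Hill fit used ≥3 cells per point; EC50 ± SD.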

rat OSNs = assay: Panel screening of 1190 viable rat OSNs by calcium imaging; assay type: cell-based; settings: 30 μM, 1190 tested rat OSNs
How it was run: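 Whole olfactory epithelium from uninfected rats was dissociated (collagenase, dispase), plated on concanavalin A coverslips and kept at 32 °C. Cells were loaded with fura-2AM and imaged at room temperature. Each test compound was given individually at 30 μM in random order, 5 min apart, with a DMSO vehicle application. 10 μM forskolin came last for normalization and viability. Responding cells were counted among 1190 tested.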

rat OR-I7 [2] = target: T1, rat OR-I7; assay: Antagonism of octanal; assay type: cell-based; settings: against saturating 10 μM C8
How it was run: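 GFP+ OR-I7-expressing rat olfactory neurons were imaged with fura-2 at room temperature under continuous Ringer perfusion at pH 7.4. The test compound at various concentrations was co-applied with 10 μM octanal. The response was normalized to a trend line between flanking stimuli. An antagonist had to give under 90% of the octanal-alone response. Ratios are mean ± SEM. Inhibition curves were Hill-fitted, with at least three cells per point and IC50 ± SD.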

OR-I7 = settings: vapor phase; ref Araneda et al., 2000; Zhao et al., 1998; cited from earlier work

SMILES: O=CCCCCC1CC1 [Compound 2]
potency compared with n-alkanals (in words) (rat OR-I7 [1]): more potent than C8
fold more potent than C7 (rat OR-I7 [1]; compound 2 vs C7, identical extended length): 40 fold
activation of OR-I7 (in words) (rat OR-I7 [1]): strongly activated
maximal efficacy relative to 10 μM 1 (rat OR-I7 [1]): 0.99 ± 0.02

SMILES: O=CCCCC1CCC1 [Compound 3]
OR-I7 response at 30 μM (in words) (rat OR-I7 [1]): near saturating level
potency compared with n-alkanals (in words) (rat OR-I7 [1]): more potent than both
activation of OR-I7 (in words) (rat OR-I7 [1]): strongly activated
maximal efficacy relative to 10 μM 1 (rat OR-I7 [1]): 1.06 ± 0.1
difference in activity between compound 4 and compound 3 (rat OR-I7 [1]; ratio of EC50, compound 3 vs compound 4): 163 fold

SMILES: O=CCCC1CCCC1 [Compound 4]
OR-I7 response at 30 μM (in words) (rat OR-I7 [1]): unresponsive
activation of OR-I7 (in words) (rat OR-I7 [1]): weakly or not at all; also recorded: marginally active

SMILES: O=CCC1CCCCC1 [Compound 5]
activation of OR-I7 (in words) (rat OR-I7 [1]): weakly or not at all; also recorded: inactive; also recorded: no substantial activity
percentage of OSNs activated (rat OSNs): 3.4%

SMILES: O=CC1CCCCCC1 [Compound 6]
activation of OR-I7 (in words) (rat OR-I7 [1]): weakly or not at all; also recorded: inactive
antagonism of C8 activation of OR-I7 (in words) (rat OR-I7 [2]): antagonize C8 activity
percentage of OSNs activated (rat OSNs): 3.6%

SMILES: CCC1CCC(CC=O)CC1 (stereo not shown) [Compound 11]
potency compared with n-alkanals (in words) (rat OR-I7 [1]): more active than C8
maximal efficacy relative to 10 μM octanal (rat OR-I7 [1]; cis/trans mixture): 1.07 ± 0.05

SMILES: CCCC=O [Compound C4, reference compound]
activation of OR-I7 (in words) (rat OR-I7 [1]): inactive; also recorded: neither type of activity
antagonism of C8 activation of OR-I7 (in words) (rat OR-I7 [2]): failure of C4 (3.9Å) to antagonize C8 activation; also recorded: neither type of activity

Second part, led by results:

activation of OR-I7 (in words) (rat OR-I7 [1]): inactive
SMILES: CCCCC=O [Compound C5, reference compound]

activation of OR-I7 (in words) (rat OR-I7 [1]): marginally active
SMILES: CCCCCC=O [Compound C6, reference compound]
activation of OR-I7 by EOG (in words) (OR-I7): no activation

increase in activity in the step from C6 to C7 (rat OR-I7 [1]; C7 vs C6, calcium imaging): 145 fold
maximal efficacy relative to 10 μM 1 (rat OR-I7 [1]): 0.86 ± 0.07
SMILES: CCCCCCC=O [Compound C7, reference compound]
activation of OR-I7 by EOG (in words) (OR-I7): activation

maximal efficacy relative to 10 μM 1 (rat OR-I7 [1]): 0.89 ± 0.02
SMILES: CCCCCCCC=O [Compound C8, octanal, reference compound]
percentage of OSNs activated (rat OSNs): 5.9%
